Columns and labels:
[1] = Antiproliferative activity against human H460 cells after 48 hrs by MTT assay; assay type: functional, cell-based; conditions: NCI-H460, 48 h
In short: (§1)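 Cells seeded at 3 × 10^3/well and grown 24 h, then exposed to compounds for 48 h. MTT (5 mg/ml stock) added for 2 h at 37 °C, supernatant removed, formazan dissolved in DMSO 15-20 min. Absorbance read at 570 nm. IC50 per cell line, mean of three determinations.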

[2] = Antiproliferative activity against human A875 cells after 48 hrs by MTT assay; assay type: functional, cell-based; conditions: A875, 48 h; in short: as §1
HeLa = assay: Antiproliferative activity against human HeLa cells after 48 hrs by MTT assay; assay type: functional, cell-based; in short: as §1
HepG2 = assay: Antiproliferative activity against human HepG2 cells after 48 hrs by MTT assay; assay type: functional, cell-based; conditions: HepG2, 48 h; in short: as §1
A549 = assay: Antiproliferative activity against human A549 cells after 48 hrs by MTT assay; assay type: functional, cell-based; conditions: A549, 48 h; in short: as §1
HT-29 = assay: Antiproliferative activity against human HT-29 cells after 48 hrs by MTT assay; assay type: functional, cell-based; conditions: HT-29, 48 h; in short: as §1
Bel-7402 = assay: Antiproliferative activity against human Bel7402 cells after 48 hrs by MTT assay; assay type: functional, cell-based; conditions: Bel-7402, 48 h; in short: as §1
HCT-116 = assay: Antiproliferative activity against human HCT116 cells after 48 hrs by MTT assay; assay type: functional, cell-based; conditions: HCT-116, 48 h; in short: as §1
BXPC-3 = assay: Antiproliferative activity against human BxPC3 cells after 48 hrs by MTT assay; assay type: functional, cell-based; conditions: BXPC-3, 48 h; in short: as §1
SMMC-7721 = assay: Antiproliferative activity against human SMMC7721 cells after 48 hrs by MTT assay; assay type: functional, cell-based; conditions: SMMC-7721, 48 h; in short: as §1
A875 [3] = assay: Induction of apoptosis in human A875 cells assessed as appearance of condensed nuclei after 36 hrs by Hoechst 33342 staining-based fluorescence microscopic analysis; assay type: functional, cell-based
In short: (§2)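 A875 cells (1 × 10^5/well) cultured 24 h, then treated for 36 h at 0.38, 0.75 or 1.5 µM. After PBS rinse and fixation in 75% ethanol, morphology checked by inverted bright-field microscope. Nuclei then stained with Hoechst 33342 (2 µg/mL in PBS) and examined by fluorescence microscopy for condensed, fragmented nuclei.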

[4] = Cell cycle arrest in human A875 cells assessed as accumulation at G0/G1 phase at 0.75 uM after 48 hrs by propidium iodide staining-based flow cytometric analysis (reference value: 78.18%); assay type: functional
[5] = Cell cycle arrest in human A875 cells assessed as accumulation at G2/M phase at 0.38 uM after 48 hrs by propidium iodide staining-based flow cytometric analysis (reference value: 10.36%); assay type: functional
[6] = Cell cycle arrest in human A875 cells assessed as accumulation at S phase at 0.75 uM after 48 hrs by propidium iodide staining-based flow cytometric analysis (reference value: 11.46%); assay type: functional
[7] = Cell cycle arrest in human A875 cells assessed as accumulation at G0/G1 phase at 1.5 uM after 48 hrs by propidium iodide staining-based flow cytometric analysis (reference value: 78.18%); assay type: functional
[8] = Cell cycle arrest in human A875 cells assessed as accumulation at G2/M phase at 0.75 uM after 48 hrs by propidium iodide staining-based flow cytometric analysis (reference value: 10.36%); assay type: functional
[9] = Induction of apoptosis in human A875 cells at 0.75 uM after 24 hrs by propidium iodide staining-based flow cytometric analysis (reference value: 1.14%); assay type: functional
[10] = Induction of apoptosis in human A875 cells at 0.38 uM after 48 hrs by propidium iodide staining-based flow cytometric analysis (reference value: 1.56%); assay type: functional
[11] = Induction of apoptosis in human A875 cells at 1.5 uM after 24 hrs by propidium iodide staining-based flow cytometric analysis (reference value: 1.14%); assay type: functional
[12] = Cell cycle arrest in human A875 cells assessed as accumulation at G2/M phase at 1.5 uM after 48 hrs by propidium iodide staining-based flow cytometric analysis (reference value: 10.36%); assay type: functional
A875 [13] = assay: Induction of apoptosis in human A875 cells after 48 hrs by propidium iodide staining-based flow cytometric analysis; assay type: functional, cell-based
A875 [14] = assay: Induction of apoptosis in human A875 cells assessed as cell shrinkage and rounding up after 36 hrs by Hoechst 33342 staining-based fluorescence microscopic analysis; assay type: functional; in short: as §2
[15] = Induction of apoptosis in human A875 cells at 1.5 uM after 48 hrs by propidium iodide staining-based flow cytometric analysis (reference value: 1.56%); assay type: functional
[16] = Cell cycle arrest in human A875 cells assessed as accumulation at S phase at 1.5 uM after 48 hrs by propidium iodide staining-based flow cytometric analysis (reference value: 11.46%); assay type: functional
[17] = Cell cycle arrest in human A875 cells assessed as accumulation at S phase at 0.38 uM after 48 hrs by propidium iodide staining-based flow cytometric analysis (reference value: 11.46%); assay type: functional
[18] = Cell cycle arrest in human A875 cells assessed as accumulation at G0/G1 phase at 0.38 uM after 48 hrs by propidium iodide staining-based flow cytometric analysis (reference value: 78.18%); assay type: functional
[19] = Induction of apoptosis in human A875 cells at 0.38 uM after 24 hrs by propidium iodide staining-based flow cytometric analysis (reference value: 1.14%); assay type: functional
[20] = Induction of apoptosis in human A875 cells at 0.75 uM after 48 hrs by propidium iodide staining-based flow cytometric analysis (reference value: 1.56%); assay type: functional

With `O=C(CSc1nnc(NC(=O)CCl)s1)Nc1ccc(Br)cn1` the IC50 [1] was 7.5 µM, the IC50 [2] was 13.9 µM and the IC50 (HeLa) was 3.4 µM.
In the case of `O=C(CSc1nnc(NC(=O)CCCl)s1)Nc1ccc(Br)cn1`, the IC50 [1] is reported as 0.56 µM, the IC50 [2] is reported as 0.43 µM and the IC50 (HeLa) is reported as 5.3 µM.
For `CC(C)(C)C(=O)Nc1ccc(SCC(=O)Nc2cc(Cl)ccn2)cc1`, the IC50 [1] was 35.3 µM, the IC50 [2] was > 80 µM and the IC50 (HeLa) was > 80 µM.
For `O=C(CSc1ccc(NC(=O)CCl)cc1)NCc1cccc(Cl)c1`, the IC50 [1] was 33.4 µM, the IC50 [2] was 7.8 µM and the IC50 (HeLa) was > 80 µM.
With `COc1ccccc1C(=O)Nc1nnc(SCC(=O)Nc2ccc(Cl)cn2)s1` the IC50 [1] was > 80 µM, the IC50 [2] was > 80 µM and the IC50 (HeLa) was > 80 µM.
For `Cc1ccc(NC(=O)CSc2nnc(NC(=O)CCl)s2)nc1`, the IC50 [1] was 15.4 µM, the IC50 [2] was 18.3 µM and the IC50 (HeLa) was 10.9 µM.
With `O=C(CCl)Nc1ccc(SCC(=O)Nc2ccc(Br)cn2)cc1` the IC50 [1] was 0.53 µM, the IC50 (HepG2) was 5.8 µM and the IC50 (A549) was 6.2 µM. The IC50 [2] was 0.29 µM, the IC50 (HeLa) was 2.1 µM and the IC50 (HT-29) was 13.7 µM. For the same compound, the IC50 (Bel-7402) was 0.67 µM, the IC50 (HCT-116) was 1.2 µM and the IC50 (BXPC-3) was 0.28 µM. The IC50 (SMMC-7721) was 0.43 µM.
With `O=C(CSc1nnc(NC(=O)CCCCl)s1)Nc1ccc(Cl)cn1` the IC50 [1] was 55.2 µM, the IC50 [2] was > 80 µM and the IC50 (HeLa) was > 80 µM.
With `CC(C)(C)C(=O)Nc1ccc(SCC(=O)Nc2ccc(Cl)cn2)cc1` the IC50 [1] was 67.2 µM, the IC50 [2] was > 80 µM and the IC50 (HeLa) was > 80 µM.
With `COc1ccccc1C(=O)Nc1nnc(SCC(=O)Nc2c(C)ccnc2Cl)s1` the IC50 [1] was > 80 µM, the IC50 [2] was > 80 µM and the IC50 (HeLa) was > 80 µM.
With `O=C(CSc1ccc(NC(=O)CCl)cc1)NCc1ccc(Cl)cc1` the IC50 [1] was 23.1 µM, the IC50 [2] was 8.9 µM and the IC50 (HeLa) was > 80 µM.
Compound `Cc1ccnc(Cl)c1NC(=O)CSc1nnc(NC(=O)CCl)s1` has an IC50 [1] of 59.6 µM, an IC50 [2] of 34.7 µM and an IC50 (HeLa) of 70.5 µM.
With `O=C(CSc1ccc(NC(=O)C(Cl)Cl)cc1)Nc1ccc(Br)cn1` the IC50 [1] was 47.8 µM, the IC50 [2] was 56.8 µM and the IC50 (HeLa) was > 80 µM.
For `O=C(CCCl)Nc1ccc(SCC(=O)Nc2ccc(Br)cn2)cc1`, the IC50 [1] was 1.6 µM, the IC50 [2] was 24.3 µM and the IC50 (HeLa) was 15.6 µM.
For `COc1ccccc1C(=O)Nc1nnc(SCC(=O)Nc2ccc(Br)cn2)s1`, the IC50 [1] was > 80 µM, the IC50 [2] was > 80 µM and the IC50 (HeLa) was > 80 µM.
In the case of `O=C(CSc1ccc(NC(=O)CCCl)cc1)NCc1ccc(Cl)cc1`, the IC50 [1] is reported as 60.8 µM, the IC50 [2] is reported as 31.4 µM and the IC50 (HeLa) is reported as > 80 µM.
In the case of `C=CC(=O)Nc1ccc(SCC(=O)NCc2cccc(Cl)c2)cc1`, the IC50 [1] is reported as 74.5 µM, the IC50 [2] is reported as 21.1 µM and the IC50 (HeLa) is reported as > 80 µM.
With `O=C(CCCCl)Nc1ccc(SCC(=O)Nc2ccc(Cl)cn2)cc1` the IC50 [1] was > 80 µM, the IC50 [2] was > 80 µM and the IC50 (HeLa) was > 80 µM.
For `O=C(CSc1nnc(NC(=O)C(Cl)Cl)s1)Nc1ccc(Br)cn1`, the IC50 [1] was 5.3 µM, the IC50 [2] was 6.5 µM and the IC50 (HeLa) was 15.2 µM.
With `C=CC(=O)Nc1ccc(SCC(=O)Nc2ccccn2)cc1` the IC50 [1] was 76.8 µM, the IC50 [2] was 23.4 µM and the IC50 (HeLa) was > 80 µM.
`O=C(CCl)Nc1ccc(SCC(=O)Nc2ccccn2)cc1` showed an IC50 [1] of 11.9 µM, an IC50 [2] of 17.2 µM and an IC50 (HeLa) of 7.8 µM.
Compound `C=CC(=O)Nc1ccc(SCC(=O)Nc2cc(Cl)ccn2)cc1` has an IC50 [1] of 19.7 µM, an IC50 [2] of 14.7 µM and an IC50 (HeLa) of 25.2 µM.
With `O=C(CSc1nnc(NC(=O)c2c(Cl)cccc2Cl)s1)Nc1ccc(Br)cn1` the IC50 [1] was 16.8 µM, the IC50 [2] was 18.6 µM and the IC50 (HeLa) was 25.8 µM.
Work on `O=C(CSc1nnc(NC(=O)CCl)s1)Nc1ccc(Cl)cn1` yielded an IC50 [1] of 5.7 µM, an IC50 [2] of 8.6 µM and an IC50 (HeLa) of 3.6 µM.
With `COc1ccccc1C(=O)Nc1nnc(SCC(=O)Nc2ccc(C)cn2)s1` the IC50 [1] was > 80 µM, the IC50 [2] was > 80 µM and the IC50 (HeLa) was > 80 µM.
`O=C(CCCl)Nc1ccc(SCC(=O)Nc2cc(Cl)ccn2)cc1` showed an IC50 [1] of 10.9 µM, an IC50 [2] of 12.3 µM and an IC50 (HeLa) of 21.7 µM.
In the case of `O=C(CCl)Nc1ccc(SCC(=O)Nc2ccc(Cl)cn2)cc1`, the Activity (A875 [3]) is reported as “Dose-dependent effect”, the IC50 [1] is reported as 0.42 µM and the IC50 (HepG2) is reported as 3.6 µM. The Activity [4] was 48.9%, the Activity [5] was 10.8% and the Activity [6] was 31.2%. It also gave an Activity [7] of 30.5%, an IC50 (A549) of 0.59 µM and an IC50 [2] of 0.098 µM. It also gave an Activity [8] of 21.8%, an Activity [9] of 25.45% and an IC50 (HeLa) of 2.5 µM. It also gave an IC50 (HT-29) of 8.7 µM, an Activity [10] of 11.17% and an Activity [11] of 42.88%. For the same compound, the Activity [12] was 29.9%, the IC50 (Bel-7402) was 0.45 µM and the Activity (A875 [13]) was “Dose-dependent effect”. For the same compound, the Activity (A875 [14]) was “Dose-dependent effect”, the IC50 (HCT-116) was 0.61 µM and the Activity [15] was 61.59%. The Activity [16] was 39.6%, the Activity [17] was 29.1% and the Activity [18] was 60%. The IC50 (BXPC-3) was 0.19 µM, the Activity [19] was 3.67% and the IC50 (SMMC-7721) was 0.35 µM. For the same compound, the Activity [20] was 41.59%.
Compound `O=C(CCCl)Nc1ccc(SCC(=O)Nc2ccccn2)cc1` has an IC50 [1] of 65.4 µM, an IC50 [2] of 29.5 µM and an IC50 (HeLa) of 70.4 µM.
With `O=C(CCl)Nc1ccc(SCC(=O)Nc2cc(Cl)ccn2)cc1` the IC50 [1] was 5.6 µM, the IC50 [2] was 0.85 µM and the IC50 (HeLa) was 2.8 µM.
With `O=C(CSc1ccc(NC(=O)C(Cl)(Cl)Cl)cc1)Nc1ccc(Cl)cn1` the IC50 [1] was > 80 µM, the IC50 [2] was > 80 µM and the IC50 (HeLa) was > 80 µM.
